System: MS2 coat protein
Test: apparent Kd, MS2 coat protein; higher = weaker binding; RNA-MaP array; FMN 200 µM where present
How it was run: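 Stalled E. coli RNA polymerase transcribed each design on Illumina sequencing-chip clusters. The clusters were titrated with SNAP-549-labelled MS2 coat protein, starting at 0.7 or 1.5 nM and doubling up to 3 µM, first without ligand and then with constant ligand, in 100 mM Tris-HCl pH 7.5, 80 mM KCl, 4 mM MgCl2, BSA, DTT, yeast tRNA and Tween-20. Green signal was normalised to red-channel RNA signal and to the control-cluster median Fmax. The apparent Kd is the median of filtered binding-curve fits made for each cluster.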

[1] = designed as: OFF switch for flavin mononucleotide, no ligand
[2] = ligand present: flavin mononucleotide, designed as: OFF switch for flavin mononucleotide
[3] = designed as: ON switch for flavin mononucleotide, no ligand
[4] = ligand present: flavin mononucleotide, designed as: ON switch for flavin mononucleotide

Sequence | apparent Kd [1] [nM] | apparent Kd [2] [nM] | apparent Kd [3] [nM] | apparent Kd [4] [nM]
AAACAUGUCCGAGGAUAUCUGAGAACAUUUUCAAGAGAAGGCGGACAUGAGGAUCACCCAUGUCUCUCCUCAUCAACUCCAAAU | 6.37 | 17.3 | – | –
AAAUAAGUUGCAGGAUAUUAUUUAUAAUAUAUAUAAGAAGGGCAACAAACCUCACAUGAGGAUCACCCAUGUACCCAUGCAUCU | 109 | 44.8 | – | –
GCUGCAUGCAGAGGAUAUGACACAUGAGGAUCACCCAUGUAAUAAAUGAGAAUUUCGAAUGUAACUCAGAAGGCUGCAUGCAGC | 54.2 | 186 | – | –
GAGAAGUCAGGAUAUGCAUGGCGGGACUUGCGUCGUGGCGUGCAGAAGGGACAUGAGGAUCACCCAUGUAAAGC | 45.4 | 39.5 | – | –
GGUGCCAUGUAGAAGGCAGAUCCGAUUCAGAUCUGAGGAUAUACAUGAGGAUCACCCAUGUAAAGGCACCGCACGAGAGUGCAA | 8.12 | 9.11 | – | –
GGAAGGUGAGGAUAUACAAUGACGGAAACGUCAGGUGAGAGACAUGAGGAUCACCCAUGUAGAAGGCACGGAGA | 73.7 | 730 | – | –
GGUGCCAUGUAGAAGGCAGAUCUGAUUCAGAUCUGAGGAUAUACAUGAGGAUCACCCAUGUGAAGGCACCGCACGAGAGUGCAA | 8.21 | 24 | – | –
CAGCUACCCAGUAUGGGUAUUUGUACAGAAGGCCAGGUACAUGAGGAUCACCCAUGUAAAGAUAUGGAGGAUAUGUUAGUGUAU | – | – | 22.1 | 6.86
GAAUUCUCAGGAUAUGUGCGAAGUUACAUGAGGAUCACCCAUGUUAGCCCGUGUCUUUGAGCAGAAGGGAGAGGCU | 14 | 13.6 | – | –
AUCAGCUCGUCAGGAUAUACGUUACUGCGUCAGCAGUGUGGUAAGAUCACAUGAGGAUCACCCAUGUAGAAGGGACGAGCUGAU | 61.8 | 653 | – | –
AUCGUUCGAGAGAAGGGAACAUGAGGAUCACCCAUGUUACCUCACCUGGUGACGGAACUCCAAGUUCAGGAUAUCUCGAGCAAU | 5.38 | 8.25 | – | –
AAUUUUGCAGGAUAUGCGCAGCGUUUAGCCACACUAUGGAAACAUGAGGAUCACCCAUGUAGAAGGGCAGAGAU | 26.4 | 20.8 | – | –
AGAUUAUGAGGAUAUCGAGUUUAGUACAUGAGGAUCACCCAUGUUAUCCAGGUCUCGUUUCGAGAAGGCAUGAUUC | 33.5 | 30.9 | – | –
UGUUGUUUCAAGAAGGAUGUGUAUUUGUAUUCCAUAGGAUAUUGAGAAAUAGUUGCUCAAGUAUACAUGAGGAUCACCCAUGUU | – | – | 14.2 | 9.98
GAGUAGAUCCGAGGAUAUACAAUCCGGAAACGGUACAUGAGGAUCACCCAUGUAGAAGGCGGAUCUACAGGUACUAAAGUACCG | 5.99 | 9.24 | – | –
UUUGUUUGCGGAGGAUAUAUAAGUGGAUCACCCAUAGAAGGCCGACAUGAGGAUCACCCAUGUUAGACAUGAGGAUCACCCAUG | 102 | 140 | – | –
UUGGACGUCGUAGGAUAUGUGGGAUAUUCCUACAUGAGGAUCACCCAUGUUGACAUGGAAGAAGGACAGAAGGACGAUGUCCAU | – | – | 31.1 | 5.52
CGAUGCAGAGGAUAUACAUGAGGAUCACCCAUGUACCUACUCGGGCGUCCUCUUAGAUGUAGAAGGCUGACACU | 62.6 | 72 | – | –
CUAAAUCAUGUAGGAUAUGCAUGGCGAAGCUACGCAGAAGGACAUGAGGAUCACCCAUGUCUGUCCGACAGCGUACUGUCGGAC | 19.6 | 112 | – | –
AAUAAACUCACAGGAUAUAGCAGAGGUCGCUUGAACUUACAGGCGACGAGGCUAGAAGGGUGACCACAUGAGGAUCACCCAUGU | – | – | 1190 | 135
GUGAGACAUGAGGAUCACCCAUGUCAGGAUAUGAUACUAUGUACUUCGGUACAUAGUAUCAGAAGGGACAGUGA | 53.6 | 66.7 | – | –
CGUAUGUCAGGAUAUGCGUAUGCCGCCCAGAACGGGCAGCAGCAGAAGGGACAUGAGGAUCACCCAUGUUCGGG | 68.3 | 73.1 | – | –
AAAAAACAUGAGGAUCACCCAUGUGAGGAUAUGGAAAAAAAAAAAAAAAAAAAAAAAACCAGAAGGCACAAAAA | 92.6 | 60 | – | –
UUUUAACAUGAGGAUCACCCAUGUGAGGAUAUCGAAAUUUAUAUUUAUAUUUAUAAUACGAGAAGGCACAUUUU | 80.3 | 93.6 | – | –
AACUCUGAGAAGGAUAUUCAAUGGGAAACGAUGGAAGAAGGUUUCACAUGAGGAUCACCCAUGUCGAAUAGUGA | 71.9 | 63.9 | – | –
UGUCGGAGUAGAGGAUAUUACAUGAGGAUCACCCAUGUAUGAACCAAUAGCUGGAAACAGCAAUGUAAGAAGGCUGCUCCGACA | 8.91 | 110 | – | –
UAUUAAUGCAAGGAUAUGCUUUUAAUUUUUUUUGCAGAAGGUGCAACAUGAGGAUCACCCAUGUUUCAGGGUAU | 42.1 | 57.6 | – | –
AACAGGACAGGAUAUACAUGAGGAUCACCCAUGUGAGAAUUAAGUAGAUUACCACAAAGUAGAAGGGUCCUGGA | 50.4 | 87.2 | – | –

Sequence | apparent Kd [1] [nM] | apparent Kd [2] [nM] | apparent Kd [3] [nM] | apparent Kd [4] [nM]
AGUCUGCUAGGAUAUACAUGAGGAUCACCCAUGUCUAUCAAUAGACUAUUAACCUGGUGUAGAAGGAGCUUGUA | 11.2 | 14.4 | – | –
GGGUGCUCACCGCCUUAACAUGAGGAUCACCCAUGUGGAGUGCAGGAUAUACGUUUCUAUCAUACGUAGAAGGGCACCGCGCAG | 5.59 | 5.03 | – | –
AUCAUGUAAGGAUAUCUGACAUGUGACGAAAGUCACUGUUCAGAGAAGGUACAUGAGGAUCACCCAUGUAGAAC | 72.2 | 133 | – | –
UUUGCAUUCCGAGGAUAUUCAUUUAAUGACUUCACAUGAGGAUCACCCAUGUGGCGAUUGCGCCGGGAGAAGGCGGUUUGCUUU | – | – | 24.7 | 24
UAUAUAAUUAAGAGCUGGUCCAAAACAUGAGGAUCACCCAUGUAGGAUAUCAGCACGAUAAGUGCUGAGAAGGACAUCCAGCUC | 18.5 | 16.4 | – | –
AGUCGGCGAGGAUAUACAUGAGGAUCACCCAUGUGAUAGAGUGCACGCGUACGUGUACGUAGAAGGCGCUGACA | 11.9 | 37.7 | – | –
GCCAGAGGAGGAUAUCUAAUAUAUCACAUGAGGAUCACCCAUGUCCAGCGAAAGCUGGAGGGAGAAGGCCUCUGGC | 149 | 29.8 | – | –
UCUACGCGAAUCCAGAUGGAUAGCACAUGAGGAUCACCCAUGUAGGAUAUGCUACACAAAGUGUAGCAGAAGGACAAGCGUAGA | 28.3 | 32.3 | – | –
GUGUACAGAGGAUAUGCACGAGUAGUUACGAAAGUAACUAUACAUGAGGAUCACCCAUGUAGAAGGCUGUACAC | 13.5 | 16.6 | – | –
AAAGCACGAGGAUAUACAUGAGGAUCACCCAUGUAUAAAAAAAAAAAAAAAUCCUCAUGUAGAAGGCGUGCAAA | 53.6 | 41 | – | –
AUACCACGAGGAUAUCGUCUAUUUCACAUGAGGAUCACCCAUGUUAUCCUUGUUUCGUUUCGAGAAGGCGUGUUUU | 47.5 | 110 | – | –
CGUAUGUCAGGAUAUGCGUAUGCCAGUCAGGGCGAGUGGCAGCAGAAGGGACAUGAGGAUCACCCAUGUUCGGG | 60.8 | 51.3 | – | –
GGAAUACAUGAGGAUCACCCAUGUAAGGAUAUGCUGAUUAAUUAAUUAUAAUUAUGCAGCAGAAGGUACAAAGG | 85.9 | 104 | – | –
UUAAAUCAUGUAGGAUAUGCAUGGCGAAGCUACGCAGAAGGACAUGAGGAUCACCCAUGUGCUAGCGUCUGGAUACAGAUGCAA | 48.5 | 258 | – | –
UGUGUAGAGGUGAAGCGAAUUACUGAGGAUAUGACAUGAGGAUCACCCAUGUACACAUCGUCAGGUCAGAAGGCAGUGGUUCUU | 7.2 | 21.1 | – | –
AUGCCGUGCAGAGCGCGACGGCGUACAUGAGGAUCACCCAUGUAGGAUAUACUACACAAAGUGUAGUAGAAGGACGUGCGACUG | 30.6 | 33.4 | – | –
CGGAACAUGAGGAUCACCCAUGUAGCUACUUAAAGGUGCUACAGAAGGGACAUUGCGCGUCAUGGUCAGGAUAUGUAGGGCGGA | – | – | 148 | 62.4
AGAACUGAUAGAGGAUAUGUUUUACAUGAGGAUCACCCAUGUGUACAAGGAUCAAUAUAUUAGUAACAGAAGGCUAUUAGUGAG | 13.2 | 19.5 | – | –
UAAUAAUAAUAAUAGCAGUAUUACAUGAGGAUCACCCAUGUAUAGGAUAUCGUCAGGAAUACUGUCGAGAAGGAUACAAACUGC | 20.7 | 28.7 | – | –
CGAUAGUGUAGUUAUCCGUAGCGAACAUGAGGAUCACCCAUGUAGGAUAUGUUACUAAACUAGUAACAGAAGGGCGUGAGUCUU | 30.2 | 30.6 | – | –
UUUGAAUAAGUGAGGAUAUACUGUUAGUAUUGAUUGUAGAAGGUACAUGAGGAUCACCCAUGUUUAGUAUUUAU | 16.3 | 15.9 | – | –
AUAGAAGACUAGAAGGACCUAGUUGUAUAUUGUCGAGGUAUAUAGUUAGGUAGGAUAUGGGACAUGAGGAUCACCCAUGUCUUG | – | – | 8.51 | 7.75
UGAUAGGACAGAGGAUAUACAUGCUAGAGAUACUAGCUAAAUUUCCUCACAUGAGGAUCACCCAUGUAGAAGGCUGUCCUAUCU | 19.4 | 378 | – | –
CCUAAGGACACAGGAUAUAGCGCGGUGGCUGGGCUCCAACGGCGAGCGACGCUAGAAGGGUGACCACAUGAGGAUCACCCAUGU | – | – | 517 | 122
AUAAUUUUAUAUAUCUUAUUUAUCAGAAGGCAUAACAUGAGGAUCACCCAUGUAUAUUAUUGUUAUGAGGAUAUGAUUUAGUUA | 10.1 | 58.3 | – | –
UUAAAUCGAAACAUGAGGAUCACCCAUGUGUUGUAAUUAAUAUAGGAUAUGUGUAUACUUUUAUAACAGAAGGAUGAUAAUACU | – | – | 22.2 | 16.9
CAGGUAGACUGAGGAUAUACAUUAAACAGCUAGUCUAUCUAGCUGGUCACAUGAGGAUCACCCAUGUAGAAGGCAGUCUGCCUG | 24.6 | 65.4 | – | –
